# CXCR6 block: CXCR6 (human) receptor inhibition; O00574; CHO-K1 PathHunter CXCR6 beta-arrestin, luminescence; inhibition, % at 20 µM; 360,000 compounds, 0.36% hits; AID 602244; in the data active means inhibition above about 34%, passing the limit was not always enough;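 further: antagonist mode with CXCL16 agonist at 10 nM final; 0% = 10 nM CXCL16 with DMSO and 100% = unstimulated wells without agonist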
# CCR6 antag: blocks CCL20-driven beta-arrestin recruitment at human CCR6 | CHO-K1 CCR6 PathHunter beta-arrestin, luminescence, CCL20-stimulated | inhibition, % at 20 µM | 340,000 compounds, 0.49% hits | AID 493098;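 active means compounds whose inhibition of the agonist-driven luminescence signal at 20 µM reaches about 50%, limit read from the data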;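 further: cells stimulated with CCL20 at 14 nM final; plate controls were DMSO with CCL20 for no effect and DMSO without agonist for full effect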
# EBI2 antag: blocks human EBI2 receptor beta-arrestin signaling. P32249. inhibition, % at 5 µM. EBI2 beta-arrestin recruitment, luminescence, 7a,25-OHC stimulated. 360,000 compounds, 0.81% hits; in the data active means inhibition above about 38%;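 further: enzyme fragment complementation signal reports receptor beta-arrestin coupling in cells; 0% = agonist plus DMSO wells and 100% = wells without agonist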
# Target sequence (P32249 whole entry, looked up, the tested form may be a part): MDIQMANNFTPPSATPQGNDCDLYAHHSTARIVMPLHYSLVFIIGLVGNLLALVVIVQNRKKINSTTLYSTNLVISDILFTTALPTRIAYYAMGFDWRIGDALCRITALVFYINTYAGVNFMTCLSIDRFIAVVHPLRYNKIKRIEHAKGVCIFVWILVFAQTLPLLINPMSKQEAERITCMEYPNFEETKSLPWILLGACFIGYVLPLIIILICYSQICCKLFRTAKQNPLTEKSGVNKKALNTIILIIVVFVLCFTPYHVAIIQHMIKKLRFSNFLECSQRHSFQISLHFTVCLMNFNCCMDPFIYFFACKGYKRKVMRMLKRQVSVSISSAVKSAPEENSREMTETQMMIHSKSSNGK
# m5-HT2A agonist: activates the mouse 5-HT2A serotonin receptor; P35363; CHO-K1 mHTR2A beta-arrestin complementation, luminescence; percent of 30 µM serotonin response; activation, % at 7.6 µM; 360,000 compounds, 0.66% hits; AID 624169;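 active means activation above a run cutoff, the mean activation of all tested compounds plus 3 SD, cut at about 14% in these data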;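 further: 0% = plate median of compound wells and 100% = 30 µM serotonin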
# APJ antagonist: APJ receptor antagonism; CHO-K1 APJ beta-arrestin complementation, luminescence; inhibition, % at 20 µM; 330,000 compounds, 0.32% hits; AID 2521;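 active means inhibition above about 40% at 20 µM, limit read from the data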;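 further: cells challenged with 10 nM apelin-13 agonist together with compound; plate controls were apelin-13 plus DMSO wells for no effect and DMSO wells lacking apelin-13 for full effect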
# APJ agonist: activates the human apelin receptor APJ; P35414; CHO-K1 APJ PathHunter beta-arrestin, luminescence; 0% DMSO wells, 100% apelin; activation, % at 20 µM; 330,000 compounds, 0.11% hits; AID 2520;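 active means activation more than six SD over the plate average, tested at 20 µM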;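 further: 0% = DMSO alone and 100% = apelin-13 at 10 nM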
#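 Test system: CHO-K1 APJ beta-arrestin complementation cell line. Amount: cell density 1000 per well. Controls: DMSO negative, 10 nM Apelin-13 positive. Signal: luminescent beta-gal fragment complementation, chemiluminescent substrate. Read-out basis: agonist-driven arrestin binding to APJ. Timing: compound stimulation 90 min at 25 °C, detection 60 min.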
# EBI2 conf: EBI2 (human) antagonism, single concentration confirmation; shares compounds with EBI2 antag; EBI2 beta-arrestin luminescence, 7a,25-OHC antagonism; inhibition, % at 5 µM; 2,400 compounds, 29% hits; AID 651997;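 active means inhibition of at least 50%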
# EBI2 agonist: EBI2 agonism counter-screen | EBI2-expressing cells, agonist mode, luminescence, 60 min; 0% vehicle, 100% 7α,25-dihydroxycholesterol control | AID 652000 | 2,400 tested, under 10 active | activation, % at 5 µM | shares compounds with EBI2 antag;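 active means activation of at least 50%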
# bGal counter: counter-screen for EBI2 antagonists: E. coli beta-galactosidase inhibition | shares compounds with EBI2 antag | purified beta-galactosidase, luminescent Galacton Star, 15 min | inhibition, % at 5 µM | 2,400 compounds, 1% hits | AID 652176;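 active means replicate-average signal at least 3 plate SD below neutral wells, shown as high inhibition, flagging enzyme-inhibiting false positives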;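 further: 0% = DMSO wells with enzyme and 100% = wells lacking enzyme; higher means stronger loss of beta-gal luminescence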
# Starred values were filed as active, the others as inactive; · = no result given. In the library only some 2.1% were active in any assay of this set; here they are far more common.
SMILES,CXCR6 block,CCR6 antag,EBI2 antag,m5-HT2A agonist,APJ antagonist,APJ agonist,EBI2 conf,EBI2 agonist,bGal counter
Cc1cc(C(=O)N2CCC(C)(C(=O)NS(=O)(=O)C3CC3)C2)n(C(C)(C)C)n1 (stereo unspecified),-4,·,-2,9,·,·,·,·,·
CCc1ccc(CN(C)CC(O)COc2cccc3ccccc23)cc1 (stereo unspecified),-4,-6,-3,-9,5,-2,·,·,·
COc1ccc(CCNC(=O)C2CC=CCC2C(=O)O)cc1 (stereo unspecified),7,-9,-8,1,7,2,·,·,·
COc1ccc(/C=N/n2cnc3c(sc(=S)n3-c3ccccc3)c2=O)cc1,2,13,51*,4,-7,-5,26,-2,-13
Brc1cccc(-c2nnc3sc(CN4CCCCC4)cn23)c1,-6,2,6,-2,10,-4,·,·,·
CC(C)C[C@@H](CN1CCCC1CN1C(=S)NC[C@@H]1Cc1ccc(O)cc1)N1C[C@H](Cc2ccc(O)cc2)N(CC2CCCCCC2)C1=S (stereo partly specified),4,1,30,-1,·,·,·,·,·
CCC(C)c1ccc(O)c(NC(=O)c2cccnc2)c1 (stereo unspecified),-4,2,-1,-2,-9,-7,·,·,·
CCCNC(=O)c1cc2c(c(-c3cccc(-c4ccc(F)cc4)c3)n1)[C@H](CCO)N(S(=O)C(C)(C)C)C2 (stereo partly specified),13,·,61*,-3,·,·,19,0,-12
O=C(Nc1ccc(Cl)cc1)OCCn1nnnc1C(c1ccccc1Cl)N1CCOCC1 (stereo unspecified),-3,10,2,-3,12,2,·,·,·
CC(=O)Nc1ccc(NC(=O)CSc2nc3ccccc3c(=O)n2CCCN2CCOCC2)cc1,-2,8,-3,6,12,-4,·,·,·
Cn1cccc1Cc1nnc(SCC(=O)Nc2cccc(F)c2)n1CCc1ccccc1,7,1,45*,-1,16,-1,39,-2,-8
O=C(Nc1ccc2ccccc2n1)c1ccc(Cl)cc1,5,10,61*,-1,6,-2,39,-1,7
Cc1ccccc1OCCn1ccnc1,-2,0,0,-5,2,-1,·,·,·
Cc1cc(C(=O)N2CCN(c3cccc(Cl)c3)CC2)c(C)o1,-2,9,1,-1,16,-3,·,·,·
O=C(/C=C/c1ccc(Cl)cc1)N1CCN(c2ccc(Cl)cc2[N+](=O)[O-])CC1,1,15,98*,3,3,-4,80*,0,10
COc1ccc(-n2c(Cc3cccn3C)nnc2SCC(=O)Nc2cccc(F)c2)cc1,1,12,56*,-2,26,-6,7,-1,-9
COc1ccc(OCCN2CCC(C(=O)NC(c3ccccc3)c3ccc4ccccc4n3)CC2)cc1 (stereo unspecified),15,·,49*,-6,·,·,14,-1,-13
CCOC(=O)N1CCN(C(=O)c2cc3c(s2)-c2ccccc2OC3)CC1,6,14,82*,0,6,1,74*,-1,-10
Cc1ccc(C(=O)NCC(=O)OC(C)C(=O)Nc2ccc(N(C)C)cc2)s1 (stereo unspecified),-1,10,-3,-7,-20,-2,·,·,·
Cc1ccc(NC2=CC(=O)CC(c3ccccc3)C2)cc1 (stereo unspecified),-6,6,55*,-3,2,0,42,2,5
O=C(Cc1ccccc1)NC(=S)Nc1ccc2oc(-c3ccccc3F)nc2c1,12,36,39*,-4,9,-2,22,0,6
COc1ccc2oc(-c3ccc(NC(=O)c4ccc(N5CCOCC5)c([N+](=O)[O-])c4)cc3)nc2c1,6,4,-9,0,-5,10,·,·,·
S=C1NC[C@H](c2ccccc2)N1CCCCC1CCCCC1,-7,25,46*,-1,2,-4,33,0,7
CCOC(=O)c1c(NC(=O)CN2C(=O)c3ccccc3C2=O)sc(Cc2ccc3c(c2)OCO3)c1C,6,9,65*,-1,19,-3,39,0,-16
COc1ccc(S(=O)(=O)N2CCN(C(=O)NCc3ccc(C)cc3)CC2)cc1,5,2,77*,-9,10,-1,60*,2,0
SMILES,CXCR6 block,CCR6 antag,EBI2 antag,m5-HT2A agonist,APJ antagonist,APJ agonist,EBI2 conf,EBI2 agonist,bGal counter
N#Cc1ccc(OCC(=O)N2CCN(S(=O)(=O)c3ccc(Cl)s3)CC2)cc1,-2,0,81*,5,0,-3,44,1,4
COc1cccc(-c2cc(C(=O)N3CCN(S(=O)(=O)c4ccc(Br)cc4)CC3)[nH]n2)c1,-4,14,57*,-3,-11,5,38,1,11
COc1ccc(-n2cc(-c3ccc(Br)cc3)[nH]c2=S)cc1,1,-7,79*,-2,-6,-1,52*,-2,-8
Cc1ccc(/C=C/C(=O)N2CCC(Cc3ccccc3)CC2)cc1,1,-4,96*,-4,-3,0,86*,2,7
CC1CCN(c2c(NCC3CCC(C(=O)NCCc4ccccc4)CC3)c(=O)c2=O)CC1 (stereo unspecified),-1,5,1,2,-5,-5,·,·,·
O=C(NC(c1ccccc1)c1ccc2ccccc2n1)C1CCN(CCOc2ccc(Cl)cc2)CC1 (stereo unspecified),5,·,60*,-4,·,·,59*,2,8
Cc1ccc(CNC(=O)C2CCN(S(=O)(=O)c3ccc(Br)s3)CC2)cc1,0,19,92*,-3,-10,3,61*,-1,-6
O=C(Cc1cccc(NC(=O)C2CCCN(C(=O)C3CCC3)C2)c1)Nc1ccc(C(=O)N2CCCCC2)cc1 (stereo unspecified),8,3,-10,5,·,·,·,·,·
O=C(NC(c1ccc(F)cc1)c1cnccn1)C1CCN(CCOc2ccc(Cl)cc2Cl)CC1 (stereo unspecified),8,·,16,-9,·,·,·,·,·
O=C1NC[C@H](Cc2ccc(O)cc2)N(CCc2cc(C(F)(F)F)cc(C(F)(F)F)c2)C1=O,0,·,5,3,·,·,·,·,·
CC(=O)c1nn(-c2ccc(Cl)cc2)cc1C(=O)c1ccccc1,-11,-4,46*,-4,5,-4,26,0,-14
CC(=O)NCCNC(=O)C1(C)Cc2c(-c3ccccc3)ccnc2O1 (stereo unspecified),1,·,-6,2,·,·,·,·,·
O=C(C1CCCCC1)N1CCC(c2nc3c(nnn3Cc3c(F)cccc3Cl)c(=O)[nH]2)CC1,-8,13,5,2,-12,-4,·,·,·

# From PubChem BioAssay
